Laboratory results published in ChEMBL document CHEMBL4138227, “Identification of an oxime-containing C-glucosylarene as a potential inhibitor of sodium-dependent glucose co-transporter 2” (Eur J Med Chem, 2018).

Assays:
[1] = Elimination half life in Sprague-Dawley rat at 1 mg/kg, iv; type: ADME, organism-based; details: in vivo, read-out: beta t1/2 (converted)
Rattus norvegicus [2] = test: In vivo inhibition of SGLT2 in Sprague-Dawley rat assessed as urinary glucose excretion per 200 gram of body weight at 0.1 mg/kg, po administered as single dose measured after 24 hrs; type: functional
Method in brief: (§1)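 Normal SD rats given a single oral dose (0.1, 1, 10 or 50 mg/kg) or vehicle; urine collected over 24 h and glucose excretion expressed as mg per 200 g body weight; mean ± SEM, n = 4/group (vehicle n = 8).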

[3] = Oral bioavailability in Sprague-Dawley rat at 1.1 mg/kg; type: ADME, organism-based; details: in vivo
Rattus norvegicus [4] = test: In vivo inhibition of SGLT2 in Sprague-Dawley rat assessed as urinary glucose excretion per 200 gram of body weight at 10 mg/kg, po administered as single dose measured after 24 hrs; type: functional; method in brief: as §1
[5] = target: T1, Sodium/glucose cotransporter 2 (Homo sapiens, UniProt P31639); test: Inhibition of human SGLT2 expressed in CHO cells assessed as reduction in [14C]AMG uptake after 1 hr by microbeta counting method; type: cell-based
T1 sequence (P31639 whole entry): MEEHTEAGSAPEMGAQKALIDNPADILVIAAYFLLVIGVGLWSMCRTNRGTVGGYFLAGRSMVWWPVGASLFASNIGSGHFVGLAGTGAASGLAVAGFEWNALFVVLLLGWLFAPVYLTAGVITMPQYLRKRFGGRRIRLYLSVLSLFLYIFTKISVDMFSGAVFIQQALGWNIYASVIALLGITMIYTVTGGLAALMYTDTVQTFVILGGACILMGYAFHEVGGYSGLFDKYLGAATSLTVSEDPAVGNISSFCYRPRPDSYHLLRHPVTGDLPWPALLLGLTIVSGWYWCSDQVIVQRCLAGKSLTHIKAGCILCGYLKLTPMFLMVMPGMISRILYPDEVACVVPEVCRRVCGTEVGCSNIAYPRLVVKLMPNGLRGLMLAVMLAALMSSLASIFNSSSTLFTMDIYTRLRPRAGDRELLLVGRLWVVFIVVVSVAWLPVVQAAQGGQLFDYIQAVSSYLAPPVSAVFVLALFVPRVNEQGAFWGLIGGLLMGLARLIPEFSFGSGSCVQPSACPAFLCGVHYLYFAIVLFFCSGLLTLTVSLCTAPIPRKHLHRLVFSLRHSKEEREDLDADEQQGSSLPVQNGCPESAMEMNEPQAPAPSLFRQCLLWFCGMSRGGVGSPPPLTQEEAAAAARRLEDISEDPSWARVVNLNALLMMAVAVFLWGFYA
Method in brief: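 CHO cells stably expressing human SGLT2 (or SGLT1); inhibition of sodium-dependent uptake of [14C]α-methyl-D-glucopyranoside measured; EC50 from at least two independent experiments, each in triplicate.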

[6] = AUC (0 to infinity) in Sprague-Dawley rat at 1 mg/kg, iv; type: ADME, organism-based; set-up: dose 1 mg/kg, time infinity, route intravenous; details: in vivo
Method in brief: (§2)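 Rats got a single intravenous or oral dose, with 3 animals per route. Pharmacokinetic parameters were derived, including T1/2, clearance, Vss, Cmax, Tmax, AUC(0-inf) and oral bioavailability (F).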

[7] = AUC (0 to infinity) in Sprague-Dawley rat at 1.1 mg/kg, po; type: ADME, organism-based; set-up: dose 1.1 mg/kg, time infinity, route oral; details: in vivo; method in brief: as §2
[8] = Cmax in Sprague-Dawley rat at 1.1 mg/kg, po; type: ADME, organism-based; set-up: dose 1.1 mg/kg, route oral; details: in vivo
Rattus norvegicus [9] = test: In vivo inhibition of SGLT2 in Sprague-Dawley rat assessed as urinary glucose excretion per 200 gram of body weight at 50 mg/kg, po administered as single dose measured after 24 hrs; type: functional; method in brief: as §1
[10] = Clearance in Sprague-Dawley rat at 1 mg/kg, iv; type: ADME, organism-based; details: in vivo
[11] = Elimination half life in Sprague-Dawley rat at 1.1 mg/kg, po; type: ADME, organism-based; details: in vivo, read-out: beta t1/2 (converted)
hERG (KCNH2) = hERG (KCNH2) (Homo sapiens, UniProt Q12809); test: Inhibition of human ERG at 10 uM by radioligand assay relative to control
Method in brief: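 hERG radioligand binding assay run externally by a contract laboratory; test compound at 10 µM, percent inhibition reported.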

Rattus norvegicus [12] = test: In vivo inhibition of SGLT2 in Sprague-Dawley rat assessed as increase in urinary glucose excretion per 200 gram of body weight at 0.1 to 50 mg/kg, po administered as single dose measured after 24 hrs relative to control; type: functional
Method in brief: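 Normal Sprague-Dawley rats were given a single oral dose of 0.1, 1, 10 or 50 mg/kg. Urine was collected over 24 h and glucose excretion expressed as mg glucose per 200 g body weight, relative to vehicle controls. Groups were n = 4, with vehicle n = 8. Data are mean ± SEM; p < 0.05 vs vehicle.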

Rattus norvegicus [13] = test: In vivo inhibition of SGLT2 in Sprague-Dawley rat assessed as urinary glucose excretion per 200 gram of body weight at 1 mg/kg, po administered as single dose measured after 24 hrs; type: functional; method in brief: as §1
[14] = Volume of distribution at steady state in Sprague-Dawley rat at 1 mg/kg, iv; type: ADME, organism-based; details: in vivo, read-out: Vdss
[15] = Tmax in Sprague-Dawley rat at 1.1 mg/kg, po; type: ADME, organism-based; details: in vivo
Rattus norvegicus [16] = test: Antihyperglycemic activity in streptozotocin-induced diabetic Sprague-Dawley rat model assessed as reduction in blood glucose level at 0.1 to 10 mg/kg, po administered as single dose measured after 5 hrs relative to control; type: functional; set-up: scale not given: the % may be the effect or the level left
Method in brief: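 STZ-diabetic SD rats (blood glucose >450 mg/dL), single oral dose 0.1 or 10 mg/kg or vehicle; tail-vein blood sampled at 0 (predose), 0.5, 1, 2, 3, 4 and 5 h for glucose; reduction expressed versus vehicle control; mean ± SEM, n = 6/group.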

[17] = Tmax in Sprague-Dawley rat at 1 mg/kg, po; type: ADME, organism-based; details: in vivo
[18] = Elimination half life in Sprague-Dawley rat at 1 mg/kg, po; type: ADME, organism-based; details: in vivo, read-out: beta t1/2 (converted)
[19] = Cmax in Sprague-Dawley rat at 1 mg/kg, po; type: ADME, organism-based; set-up: dose 1 mg/kg, route oral; details: in vivo
[20] = AUC (0 to infinity) in Sprague-Dawley rat at 1 mg/kg, po; type: ADME, organism-based; set-up: dose 1 mg/kg, time infinity, route oral; details: in vivo; method in brief: as §2
[21] = Oral bioavailability in Sprague-Dawley rat at 1 mg/kg; type: ADME, organism-based; details: in vivo

hERG (KCNH2), sequence (Q12809 whole entry): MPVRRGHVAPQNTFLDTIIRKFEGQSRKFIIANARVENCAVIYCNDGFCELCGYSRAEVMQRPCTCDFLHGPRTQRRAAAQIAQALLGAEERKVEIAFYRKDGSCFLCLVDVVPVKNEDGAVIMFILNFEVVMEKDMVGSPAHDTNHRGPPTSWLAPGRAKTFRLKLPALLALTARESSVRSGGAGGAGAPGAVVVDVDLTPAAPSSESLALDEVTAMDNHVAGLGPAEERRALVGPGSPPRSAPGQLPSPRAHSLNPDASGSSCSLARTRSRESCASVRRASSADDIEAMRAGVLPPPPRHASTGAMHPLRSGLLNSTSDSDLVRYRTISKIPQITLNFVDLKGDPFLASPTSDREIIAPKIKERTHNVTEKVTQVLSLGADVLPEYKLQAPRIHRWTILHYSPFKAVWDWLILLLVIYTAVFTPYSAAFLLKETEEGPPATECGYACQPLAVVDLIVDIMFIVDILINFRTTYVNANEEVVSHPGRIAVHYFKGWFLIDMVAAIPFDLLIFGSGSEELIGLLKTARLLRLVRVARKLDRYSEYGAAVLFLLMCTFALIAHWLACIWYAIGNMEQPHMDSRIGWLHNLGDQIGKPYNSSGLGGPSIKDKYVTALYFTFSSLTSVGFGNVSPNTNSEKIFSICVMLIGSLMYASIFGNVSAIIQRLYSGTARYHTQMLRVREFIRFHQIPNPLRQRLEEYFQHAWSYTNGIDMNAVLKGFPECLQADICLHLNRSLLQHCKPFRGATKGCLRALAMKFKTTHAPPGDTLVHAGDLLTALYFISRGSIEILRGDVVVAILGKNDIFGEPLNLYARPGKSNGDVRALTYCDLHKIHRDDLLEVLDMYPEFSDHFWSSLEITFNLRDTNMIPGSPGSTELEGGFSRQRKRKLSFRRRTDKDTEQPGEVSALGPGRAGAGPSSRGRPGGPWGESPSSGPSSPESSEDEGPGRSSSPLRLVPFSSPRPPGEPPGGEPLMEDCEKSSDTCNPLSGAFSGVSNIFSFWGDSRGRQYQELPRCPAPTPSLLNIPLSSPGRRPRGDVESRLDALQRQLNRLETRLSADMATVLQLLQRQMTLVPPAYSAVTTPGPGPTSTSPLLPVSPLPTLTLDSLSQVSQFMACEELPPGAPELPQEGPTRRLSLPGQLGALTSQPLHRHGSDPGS

CCOc1ccc(Cc2cc([C@@H]3O[C@H](/C=N/O)[C@@H](O)[C@H](O)[C@H]3O)ccc2Cl)cc1
half-life [1]: 4.7 h
Activity (Rattus norvegicus [2]): 275 mg
bioavailability [3]: 64%
Activity (Rattus norvegicus [4]): 1935 mg
EC50 [5]: 46 nM
AUC(0-inf) [6]: 3270 ng·h/mL
AUC(0-inf) [7]: 2270 ng·h/mL
Cmax [8]: 239 ng/mL
Activity (Rattus norvegicus [9]): 2732 mg
clearance [10]: 5 mL/min/kg
half-life [11]: 9 h
inhibition at 10 µM (hERG (KCNH2)): 2%
fold change (FC) (Rattus norvegicus [12]): 476 - 4730
Activity (Rattus norvegicus [13]): 2215 mg
Vd [14]: 1.8 L/kg
Tmax [15]: 1 h
Activity (Rattus norvegicus [16]): 44%

CCOc1ccc(Cc2cc([C@@H]3O[C@H](/C=N/OCc4ccccc4)[C@@H](O)[C@H](O)[C@H]3O)ccc2Cl)cc1
EC50 [5]: 2250 nM

CCOc1ccc(Cc2cc([C@@H]3O[C@H](/C=N/OCCO)[C@@H](O)[C@H](O)[C@H]3O)ccc2Cl)cc1
EC50 [5]: 194 nM

CCC#CCO/N=C/[C@H]1O[C@@H](c2ccc(Cl)c(Cc3ccc(OCC)cc3)c2)[C@H](O)[C@@H](O)[C@@H]1O
EC50 [5]: 396 nM

CCOc1ccc(Cc2cc([C@@H]3O[C@H](/C=N/NC(=O)c4ccco4)[C@@H](O)[C@H](O)[C@H]3O)ccc2Cl)cc1
EC50 [5]: 301 nM

CCOc1ccc(Cc2cc([C@@H]3O[C@H](/C=N/NC(=O)c4cccs4)[C@@H](O)[C@H](O)[C@H]3O)ccc2Cl)cc1
EC50 [5]: 175 nM

CCOc1ccc(Cc2cc([C@@H]3O[C@H](/C=N/NCc4ccccc4)[C@@H](O)[C@H](O)[C@H]3O)ccc2Cl)cc1
EC50 [5]: 38 nM

CCOc1ccc(Cc2cc([C@@H]3O[C@H](/C=N/NC4=NCCN4)[C@@H](O)[C@H](O)[C@H]3O)ccc2Cl)cc1
EC50 [5]: 429 nM

CCOc1ccc(Cc2cc([C@@H]3O[C@H](/C=N/NC(=O)c4ccncc4)[C@@H](O)[C@H](O)[C@H]3O)ccc2Cl)cc1
EC50 [5]: 173 nM

CCOc1ccc(Cc2cc([C@@H]3O[C@H](CNOC)[C@@H](O)[C@H](O)[C@H]3O)ccc2Cl)cc1
half-life [1]: 1.9 h
Tmax [17]: 1.3 h
half-life [18]: 3 h
EC50 [5]: 63 nM
AUC(0-inf) [6]: 1070 ng·h/mL
clearance [10]: 16.5 mL/min/kg
Cmax [19]: 67.2 ng/mL
AUC(0-inf) [20]: 352 ng·h/mL
bioavailability [21]: 32.8%
Vd [14]: 1.8 L/kg

CCOc1ccc(Cc2cc([C@@H]3O[C@H](/C=N/Nc4ccccc4[N+](=O)[O-])[C@@H](O)[C@H](O)[C@H]3O)ccc2Cl)cc1
EC50 [5]: 457 nM

CCOc1ccc(Cc2cc([C@@H]3O[C@H](CNNC(=O)c4ccco4)[C@@H](O)[C@H](O)[C@H]3O)ccc2Cl)cc1
EC50 [5]: 151 nM

CCOc1ccc(Cc2cc([C@@H]3O[C@H](/C=N/OC)[C@@H](O)[C@H](O)[C@H]3O)ccc2Cl)cc1
half-life [1]: 3 h
Tmax [17]: 1 h
half-life [18]: 2.5 h
EC50 [5]: 92 nM
AUC(0-inf) [6]: 1320 ng·h/mL
clearance [10]: 12.6 mL/min/kg
Cmax [19]: 116 ng/mL
AUC(0-inf) [20]: 540 ng·h/mL
bioavailability [21]: 40.5%
Vd [14]: 2.9 L/kg
